What was measured:
[1] = molecular target: T1, Histone deacetylase 8 (Homo sapiens, UniProt Q9BY41); test: Inhibition of HDAC8 (unknown origin) using Fluor de lys as substrate by fluorescence based analysis
T1 sequence (Q9BY41 whole entry): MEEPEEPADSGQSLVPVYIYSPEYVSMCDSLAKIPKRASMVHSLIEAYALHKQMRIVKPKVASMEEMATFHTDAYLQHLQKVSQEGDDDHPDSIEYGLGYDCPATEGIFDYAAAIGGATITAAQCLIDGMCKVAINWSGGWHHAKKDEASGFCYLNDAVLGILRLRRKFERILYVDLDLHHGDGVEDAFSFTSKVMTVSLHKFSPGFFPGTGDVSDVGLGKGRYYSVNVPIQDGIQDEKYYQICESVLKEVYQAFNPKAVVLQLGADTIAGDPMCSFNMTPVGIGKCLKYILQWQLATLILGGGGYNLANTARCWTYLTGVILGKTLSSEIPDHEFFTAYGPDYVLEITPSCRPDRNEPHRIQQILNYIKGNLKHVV

[2] = system: TK-10; test: Antiproliferative activity against human TK-10 cells assessed as cell growth at 10 uM incubated for 48 hrs by SRB assay relative to control; format: functional; conditions: read-out: Activity
Procedure, shortened: (§1)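 NCI-60 single-dose screen: compounds tested at 10 μM, and growth percent of each cell line calculated. The full method follows the NCI DTP protocol.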

[3] = system: SN12C; test: Antiproliferative activity against human SN12C cells assessed as cell growth at 10 uM incubated for 48 hrs by SRB assay relative to control; format: functional; conditions: read-out: Activity; procedure, shortened: as §1
[4] = system: ACHN; test: Antiproliferative activity against human ACHN cells assessed as cell growth at 10 uM incubated for 48 hrs by SRB assay relative to control; format: functional; conditions: read-out: Activity
Procedure, shortened: (§2)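 Single-concentration screen at 10 μM run by NCI on its NCI-60 human tumour panel (blood, lung, colon, CNS, melanoma, ovary, kidney, prostate, breast), following the NCI-60 published methodology. Read-out is growth percent relative to untreated cells.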

[5] = system: A549; test: Antiproliferative activity against human A549 cells assessed as cell growth at 10 uM incubated for 48 hrs by SRB assay relative to control; format: functional; conditions: read-out: Activity; procedure, shortened: as §2
[6] = Cytotoxicity against human HS5 cells assessed as inhibition of cell growth incubated for 72 hrs by alamar blue assay; format: toxicity, cell-based
Procedure, shortened: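 Cells were grown in IMDM with 20% FBS and penicillin/streptomycin at 37 °C in 5% CO2. Drug-treated cells were incubated 72 h. Alamar blue (1 mM solution) was then added for 5–6 h, and fluorescence read at 530/590 nm.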

[7] = system: IGROV-1; test: Antiproliferative activity against human IGROV-1 cells assessed as cell growth at 10 uM incubated for 48 hrs by SRB assay relative to control; format: functional; conditions: read-out: Activity; procedure, shortened: as §2
[8] = system: UACC-257; test: Antiproliferative activity against human UACC-257 cells assessed as cell growth at 10 uM incubated for 48 hrs by SRB assay relative to control; format: functional; conditions: read-out: Activity; procedure, shortened: as §1
[9] = system: M14; test: Antiproliferative activity against human M14 cells assessed as cell growth at 10 uM incubated for 48 hrs by SRB assay relative to control; format: functional; conditions: read-out: Activity; procedure, shortened: as §2
[10] = system: MDA-MB-468; test: Antiproliferative activity against human MDA-MB-468 cells assessed as cell growth at 10 uM incubated for 48 hrs by SRB assay relative to control; format: functional; conditions: read-out: Activity; procedure, shortened: as §2
[11] = system: KM12; test: Antiproliferative activity against human KM12 cells assessed as cell growth at 10 uM incubated for 48 hrs by SRB assay relative to control; format: functional; conditions: read-out: Activity; procedure, shortened: as §2
[12] = system: PC-3; test: Antiproliferative activity against human PC-3 cells assessed as cell growth at 10 uM incubated for 48 hrs by SRB assay relative to control; format: functional; conditions: read-out: Activity; procedure, shortened: as §2
[13] = molecular target: T2, Protein deacetylase HDAC6 (Homo sapiens, UniProt Q9UBN7); test: Inhibition of HDAC6 (unknown origin) using Fluor de lys as substrate by fluorescence based analysis
T2 sequence (Q9UBN7 whole entry): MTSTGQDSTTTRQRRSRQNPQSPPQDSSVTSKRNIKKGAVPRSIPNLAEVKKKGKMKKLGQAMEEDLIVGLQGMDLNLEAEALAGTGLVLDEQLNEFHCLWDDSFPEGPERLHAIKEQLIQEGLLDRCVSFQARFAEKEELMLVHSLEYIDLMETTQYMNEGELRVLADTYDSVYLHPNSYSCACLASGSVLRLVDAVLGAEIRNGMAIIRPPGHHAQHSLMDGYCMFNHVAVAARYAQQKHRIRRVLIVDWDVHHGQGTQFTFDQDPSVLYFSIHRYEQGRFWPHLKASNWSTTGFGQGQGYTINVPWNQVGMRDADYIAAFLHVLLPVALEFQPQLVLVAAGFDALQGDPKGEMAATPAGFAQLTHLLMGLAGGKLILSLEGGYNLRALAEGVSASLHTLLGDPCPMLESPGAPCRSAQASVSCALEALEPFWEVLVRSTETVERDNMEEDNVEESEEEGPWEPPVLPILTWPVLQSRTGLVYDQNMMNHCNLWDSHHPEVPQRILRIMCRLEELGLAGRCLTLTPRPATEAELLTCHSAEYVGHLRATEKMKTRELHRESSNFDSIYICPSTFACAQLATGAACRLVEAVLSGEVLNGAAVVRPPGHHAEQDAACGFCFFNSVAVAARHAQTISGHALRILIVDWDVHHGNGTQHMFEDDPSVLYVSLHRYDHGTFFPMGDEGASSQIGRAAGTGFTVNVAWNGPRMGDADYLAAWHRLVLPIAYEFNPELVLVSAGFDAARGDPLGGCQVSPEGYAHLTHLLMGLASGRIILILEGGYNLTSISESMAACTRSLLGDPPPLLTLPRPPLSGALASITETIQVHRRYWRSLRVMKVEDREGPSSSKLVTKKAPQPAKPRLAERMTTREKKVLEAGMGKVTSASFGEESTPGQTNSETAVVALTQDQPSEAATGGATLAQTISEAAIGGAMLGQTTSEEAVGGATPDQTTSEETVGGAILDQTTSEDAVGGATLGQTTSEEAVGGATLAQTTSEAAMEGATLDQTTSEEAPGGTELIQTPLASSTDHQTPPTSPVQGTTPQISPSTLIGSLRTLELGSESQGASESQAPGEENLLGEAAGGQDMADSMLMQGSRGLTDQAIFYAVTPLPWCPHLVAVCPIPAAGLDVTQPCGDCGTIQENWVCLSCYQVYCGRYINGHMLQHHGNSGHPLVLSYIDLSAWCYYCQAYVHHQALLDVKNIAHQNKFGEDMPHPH

[14] = system: UO-31; test: Antiproliferative activity against human UO-31 cells assessed as cell growth at 10 uM incubated for 48 hrs by SRB assay relative to control; format: functional; conditions: read-out: Activity; procedure, shortened: as §1
[15] = system: CAKI-1; test: Antiproliferative activity against human CAKI-1 cells assessed as cell growth at 10 uM incubated for 48 hrs by SRB assay relative to control; format: functional; conditions: read-out: Activity; procedure, shortened: as §2
[16] = system: EKVX; test: Antiproliferative activity against human EKVX cells assessed as cell growth at 10 uM incubated for 48 hrs by SRB assay relative to control; format: functional; conditions: read-out: Activity; procedure, shortened: as §2
[17] = system: HL-60; test: Antiproliferative activity against human HL-60 cells assessed as cell growth at 10 uM incubated for 48 hrs by SRB assay relative to control; format: functional; conditions: read-out: Activity; procedure, shortened: as §2
[18] = system: UACC-62; test: Antiproliferative activity against human UACC-62 cells assessed as cell growth at 10 uM incubated for 48 hrs by SRB assay relative to control; format: functional; conditions: read-out: Activity; procedure, shortened: as §1

IC50 [1] [nM]	IC50 [13] [nM]	SMILES	growth at 10 µM [2] [%]	growth at 10 µM [3] [%]	growth at 10 µM [4] [%]	growth at 10 µM [5] [%]	IC50 at 72 hrs [6] [nM]	growth at 10 µM [7] [%]	growth at 10 µM [8] [%]	growth at 10 µM [9] [%]	growth at 10 µM [10] [%]	growth at 10 µM [11] [%]	growth at 10 µM [12] [%]	growth at 10 µM [14] [%]	growth at 10 µM [15] [%]	growth at 10 µM [16] [%]	growth at 10 µM [17] [%]	growth at 10 µM [18] [%]
145	9.83	O=C(NO)c1ccc(CN2CC(=O)N(Cc3ccccc3)[C@H](Cc3ccccc3)C2=O)cc1	88.1	96.6	90.6	95.1	> 100000	89	69.3	90.4	79.9	86.9	76.5	69.5	96.5	88.2	102	87.5
513	0.73	O=C1CN(Cc2ccc(C(=O)NO)cc2)C(=O)[C@@H](Cc2c[nH]c3ccccc23)N1	103	100	104	96.6	> 100000	101	96.1	94.2	107	102	97.5	91.1	93.8	106	126	95.5
